Source: publication PMC5812400 (ESMO Open, 2018)
Where “and” joins values, the source holds several entries; their conditions need not be identical. Identical values can stand only once.

Key:
[1] = tested on: adult patients with advanced non-haematological malignancies; assay: DLT and MTD/RP2D determination, phase I dose escalation of milled TAK-228; format: in vivo, human; settings: for Maximum tolerated dose (MTD) / Recommended phase II dose (RP2D): milled
Procedure, shortened: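 Open-label dose escalation at four US sites with milled oral capsules, fasted, in 28-day cycles. Arms: QD days 1–28 (start 4 mg); QD days 2–4, 9–11, 16–18, 23–25 (start 6 mg) with IV taxane 80 mg/m2 on days 1, 8 and 15, ~24 h before dosing; QW days 1, 8, 15, 22 (start 20 mg). DLT: drug-related AE preventing further escalation. MTD: dose giving ≤1 DLT in cycle 1. DLT-evaluable: ≥75% of planned cycle 1 doses, or stopped earlier for a drug-related AE.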

[2] = tested on: patients with haematological malignancies or advanced solid tumours; settings: unmilled TAK-228, haematological malignancies; ref 7 11; cited from earlier work
[3] = Plasma PK of milled TAK-228 in TAK-228+P and TAK-228 QW arms, LC-MS/MS; format: in vivo, human; settings: for Cmax / Tmax / AUC(0-t) / AUC(0-inf) / Vd/F / half-life: human, plasma, oral
Procedure, shortened: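 Milled capsules given fasted. Combination arm sampled on cycle 1 day 2, the first dosing day, ~24 h after IV taxane 80 mg/m2; QW arm sampled on cycle 1 day 1. LC-MS/MS validated over 1–1000 ng/mL. PK parameters summarised descriptively (geometric/arithmetic means, medians, CV).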

[4] = Plasma PK of TAK-228 4 mg in single-agent QD PK run-in; format: in vivo, human; settings: for AUC(0-inf) / Cmax: geometric mean (%CV)
Procedure, shortened: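 Run-in ≤14 days before cycle 1. Three visits ≥48 h apart, each a 4 mg oral dose: unmilled fasted, milled after high-fat breakfast, milled fasted. No proton pump inhibitor within 5 days or H2 antagonist within 24 h. LC-MS/MS validated over 1–1000 ng/mL. ANOVA on log Cmax and AUC (treatment fixed, patient random); geometric mean ratios with 90% CI.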

[5] = tested on: advanced non-haematological malignancies; assay: Tumour response; format: in vivo, human
Procedure, shortened: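 Response assessed by RECIST 1.1 on contrast CT or MRI of chest, abdomen and pelvis; bone scans allowed for bone metastases. Same modality kept per patient. Baseline scan within 4 weeks before first dose, then cycle 3 day 1 and every two cycles until end of study or discontinuation. ORR = CR+PR; clinical benefit = CR+PR+SD, and CR+PR+SD ≥6 months.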

[6] = human, plasma, oral, 4 mg, 4 mg milled, fed (high-fat breakfast)

In the case of `CC(C)n1nc(-c2ccc3oc(N)nc3c2)c2c(N)ncnc21` [TAK-228, Sapanisertib], the “Patients with DLT” value ([1]; QD 3 mg, 10 patients, grade 3 thrombocytopaenia) is reported as “one patient experienced a DLT”, the “DLT-evaluable patients with at least one DLT” value ([1]; QD 4 mg) is reported as 3/6 and the “Patients with DLT” value ([1]; QW 20 mg) is reported as “none of the six patients”. For the same molecule, the “Patients with DLT” value ([1]; QW 30 mg, cohort expanded to 12 patients, grade 3 adverse drug reaction) was 1 patient, the “Patients with DLT” value ([1]; QW 30 mg, initial six DLT-evaluable patients) was “none experiencing DLTs” and the “Maximum tolerated dose (MTD)” value ([1]; QD 3 days/week in combination with paclitaxel 80 mg/m^2) was 6 mg. The “Recommended phase II dose (RP2D)” value ([1]; in combination with paclitaxel 80 mg/m^2) was 4 mg, the “Maximum tolerated dose (MTD)” value ([1]; single-agent QD) was 3 mg and the “Recommended phase II dose (RP2D)” value ([1]; single-agent QD) was 3 mg. For the same molecule, the “Maximum tolerated dose (MTD)” value ([1]; single-agent QW) was 30 mg, the “Recommended phase II dose (RP2D)” value ([1]; single-agent QW) was 30 mg and the “Incidence of grade ≥3 drug-related AEs” value [2] was 31%. The “CL/F, geometric mean (CV)” value ([3]; QW 20 mg (n=7)) was 15.1 (46) L/hour, the “CL/F, geometric mean (CV)” value ([3]; QW 30 mg (n=13)) was 18.3 (63) L/hour and the “Effect of paclitaxel administered 24 hours before TAK-228 on TAK-228 PK” value ([3]; combination arm vs QD arm (4 mg, milled, fasted)) was “no clinically meaningful effects”. For the same molecule, the Cmax ([3]; 4 mg) was 28.5 ng/mL, the Tmax ([3]; 4 mg) was 2.2 h and the AUC(0-t) ([3]; 6 mg) was 244 ng·h/mL. It also gave an AUC(0-inf) ([3]; 20 mg) of 1330 ng·h/mL, an AUC(0-t) ([3]; 20 mg) of 1240 ng·h/mL and a Cmax ([3]; 20 mg) of 209 ng/mL. It also gave a Vd/F ([3]; 20 mg) of 125 L, a half-life ([3]; 20 mg) of 6.1 h and an AUC(0-inf) ([3]; 30 mg) of 1640 ng·h/mL. The AUC(0-t) ([3]; 30 mg) was 1530 ng·h/mL, the Cmax ([3]; 30 mg) was 235 ng/mL and the Tmax ([3]; 30 mg) was 1 h. For the same molecule, the Vd/F ([3]; 30 mg) was 155 L, the half-life ([3]; 30 mg) was 6 h and the AUC(0-inf) ([4]; human, plasma, oral, 4 mg, 4 mg milled, fasted) was 369 ng·h/mL. For the same molecule, the AUC(0-inf) [4, 6] was 383 ng·h/mL, the Cmax [4, 6] was 21.6 ng/mL and the Cmax ([4]; human, plasma, oral, 4 mg, 4 mg unmilled, fasted) was 34 ng/mL. For the same molecule, the Tmax ([4]; human, plasma, oral, 4 mg, Tmax, median (range), 4 mg milled, fed (high-fat breakfast)) was 6 h, the “Reduction in geometric mean Cmax, fed versus fasted” value ([4]; milled 4 mg, high-fat breakfast vs empty stomach) was ~ 40% and 40% and the “Best overall response: CR” value ([5]; QD 3 mg (n=11)) was 0 n (%). The “Best overall response: PD” value ([5]; QD 3 mg (n=11)) was 3 (27) n (%), the “Best overall response: PR” value ([5]; QD 3 mg (n=11)) was 1 (9) n (%) and the “Best overall response: SD (<6 months)” value ([5]; QD 3 mg (n=11)) was 3 (27) n (%). For the same molecule, the “Best overall response: SD (≥6 months)” value ([5]; QD 3 mg (n=11)) was 3 (27) n (%), the “Clinical benefit rate CR+PR + SD” value ([5]; QD 3 mg (n=11)) was 7 (64) n (%) and the “Clinical benefit rate CR+PR + SD ≥6 months” value ([5]; QD 3 mg (n=11)) was 4 (36) n (%). The “Objective response rate (CR+PR)” value ([5]; QD 3 mg (n=11)) was 1 (9) n (%), the “Best overall response: CR” value ([5]; QD 4 mg (n=6)) was 0 n (%) and the “Best overall response: PD” value ([5]; QD 4 mg (n=6)) was 3 (50) n (%). For the same molecule, the “Best overall response: PR” value ([5]; QD 4 mg (n=6)) was 1 (17) n (%), the “Best overall response: SD (<6 months)” value ([5]; QD 4 mg (n=6)) was 0 n (%) and the “Best overall response: SD (≥6 months)” value ([5]; QD 4 mg (n=6)) was 1 (17) n (%). For the same molecule, the “Clinical benefit rate CR+PR + SD” value ([5]; QD 4 mg (n=6)) was 2 (33) n (%), the “Clinical benefit rate CR+PR + SD ≥6 months” value ([5]; QD 4 mg (n=6)) was 2 (33) n (%) and the “Objective response rate (CR+PR)” value ([5]; QD 4 mg (n=6)) was 1 (17) n (%). For the same molecule, the “Best overall response: CR” value ([5]; QD Total (n=17)) was 0 n (%), the “Best overall response: PD” value ([5]; QD Total (n=17)) was 6 (35) n (%) and the “Best overall response: PR” value ([5]; QD Total (n=17)) was 2 (12) n (%). For the same molecule, the “Best overall response: SD (<6 months)” value ([5]; QD Total (n=17)) was 3 (18) n (%), the “Best overall response: SD (≥6 months)” value ([5]; QD Total (n=17)) was 4 (24) n (%) and the “Clinical benefit rate CR+PR + SD” value ([5]; QD Total (n=17)) was 9 (53) n (%). For the same molecule, the “Clinical benefit rate CR+PR + SD ≥6 months” value ([5]; QD Total (n=17)) was 6 (35) n (%), the “Objective response rate (CR+PR)” value ([5]; QD Total (n=17)) was 2 (12) n (%) and the “Objective response rate (ORR)” value ([5]; QD arm) was 12%. The “Overall clinical benefit rate (CR+PR + SD)” value ([5]; QD arm (9/17 patients)) was 52.9%, the “Best overall response: CR” value ([5]; QW 20 mg (n=7)) was 0 n (%) and the “Best overall response: PD” value ([5]; QW 20 mg (n=7)) was 3 (43) n (%). For the same molecule, the “Best overall response: PR” value ([5]; QW 20 mg (n=7)) was 0 n (%), the “Best overall response: SD (<6 months)” value ([5]; QW 20 mg (n=7)) was 3 (43) n (%) and the “Best overall response: SD (≥6 months)” value ([5]; QW 20 mg (n=7)) was 0 n (%). For the same molecule, the “Clinical benefit rate CR+PR + SD” value ([5]; QW 20 mg (n=7)) was 3 (43) n (%), the “Clinical benefit rate CR+PR + SD ≥6 months” value ([5]; QW 20 mg (n=7)) was 0 n (%) and the “Objective response rate (CR+PR)” value ([5]; QW 20 mg (n=7)) was 0 n (%). The “Best overall response: CR” value ([5]; QW 30 mg (n=13)) was 0 n (%), the “Best overall response: PD” value ([5]; QW 30 mg (n=13)) was 3 (23) n (%) and the “Best overall response: PR” value ([5]; QW 30 mg (n=13)) was 0 n (%). For the same molecule, the “Best overall response: SD (<6 months)” value ([5]; QW 30 mg (n=13)) was 5 (39) n (%), the “Best overall response: SD (≥6 months)” value ([5]; QW 30 mg (n=13)) was 1 (8) n (%) and the “Clinical benefit rate CR+PR + SD” value ([5]; QW 30 mg (n=13)) was 6 (46) n (%). For the same molecule, the “Clinical benefit rate CR+PR + SD ≥6 months” value ([5]; QW 30 mg (n=13)) was 1 (8) n (%), the “Objective response rate (CR+PR)” value ([5]; QW 30 mg (n=13)) was 0 n (%) and the “Best overall response: CR” value ([5]; QW Total (n=20)) was 0 n (%). The “Best overall response: PD” value ([5]; QW Total (n=20)) was 6 (30) n (%), the “Best overall response: PR” value ([5]; QW Total (n=20)) was 0 n (%) and the “Best overall response: SD (<6 months)” value ([5]; QW Total (n=20)) was 8 (40) n (%). For the same molecule, the “Best overall response: SD (≥6 months)” value ([5]; QW Total (n=20)) was 1 (5) n (%), the “Clinical benefit rate CR+PR + SD” value ([5]; QW Total (n=20)) was 9 (45) n (%) and the “Clinical benefit rate CR+PR + SD ≥6 months” value ([5]; QW Total (n=20)) was 1 (5) n (%). For the same molecule, the “Objective response rate (CR+PR)” value ([5]; QW Total (n=20)) was 0 n (%), the “Objective response rate (ORR)” value ([5]; QW arm) was 0% and the “Overall clinical benefit rate (CR+PR + SD)” value ([5]; QW arm (9/20 patients)) was 45%.
